Experimental data published in ChEMBL document CHEMBL4052822, “Design and Synthesis of Orally Bioavailable Piperazine Substituted 4(1H)-Quinolones with Potent Antimalarial Activity: Structure-Activity and Structure-Property Relationship Studies” (J Med Chem, 2018).
The source made the active and inactive calls. No cut-off for these calls is given here.

How the values were obtained:
Plasmodium falciparum [1] = test: Antimalarial activity against pyrimethamine/chloroquine-resistant Plasmodium falciparum W2 infected in human type A-positive erythrocytes after 48 hrs by [3H]-hypoxanthine incorporation assay; format: functional, cell-based
Summary of the method: (§1)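 Compound from 10.0 mM DMSO stock, diluted ≥1:400, then 11 concentrations in duplicate. Incubated at 37 °C under 90% N2/5% O2/5% CO2 for 48 h, then 3H-hypoxanthine added for 24 h more. CPM counted; EC50 by nonlinear regression.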

Plasmodium falciparum [2] = test: Antimalarial activity against mefloquine/chloroquine/atovaquone/pyrimethamine-resistant Plasmodium falciparum TM90-C2B infected in human type A-positive erythrocytes after 48 hrs by [3H]-hypoxanthine incorporation assay; format: functional, cell-based; summary of the method: as §1
Plasmodium berghei [3] = test: Antimalarial activity against Plasmodium berghei infected in human HepG2 cells after 44 hrs by luciferase assay; format: functional, cell-based; settings: HepG2, 44 h
Summary of the method: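 HepG2 cells, 75000 per well, in DMEM with 10% FBS at 37 °C, 5% CO2. 5000 Pb luciferase sporozoites from dissected mosquito salivary glands added per well for 3 h, then washed three times with PBS. Serially diluted compound added in triplicate, 44 h at 37 °C. Cells lysed, luciferase substrate added, luminescence read.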

J774 = test: Cytotoxicity against mouse J774 cells after 72 hrs by CellTiter-96 aqueous one solution cell proliferation assay; format: cell-based; settings: J774, 72 h
Summary of the method: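 Compounds from 10 µg/mL or 20 µM top concentration, 1:2 serial dilutions over 11 concentrations, 72 h at 37 °C, 5% CO2. MTS-type reagent added for 4 h, absorbance read at 490 nm. IC50 by nonlinear regression.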

Plasmodium berghei [4] = test: Antimalarial activity against blood stage form of GFP transfected Plasmodium berghei infected in mouse assessed as mouse survival day at 10 mg/kg, po administered on day 3, 4, 5 post infection by Thompson test; format: functional
Plasmodium berghei [5] = test: Antimalarial activity against blood stage form of GFP transfected Plasmodium berghei infected in mouse assessed as protection against parasitemia at 10 mg/kg, po administered on day 3, 4, 5 post infection measured on day 30 by Thompson test; format: functional, organism-based
Summary of the method: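 Modified Thompson model: mice inoculated ip with 2×10^6 P. berghei (GFP)-infected red blood cells, parasitemia near 1% by day 3. […] Animals followed for 30 days; survival to day 30 with parasitemia below 1% counted as cure.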

[6] = Aqueous solubility of compound at pH 6.5; format: physicochemical
Plasmodium berghei [7] = test: Antimalarial activity against liver stage form of luciferase transfected Plasmodium berghei sporozoites infected in mouse assessed as inhibition of parasitemia at 25 mg/kg administered via oral gavage 1 hr post infection measured on day 9 by bioluminescence method relative to control; format: functional
Plasmodium berghei [8] = test: Antimalarial activity against liver stage form of luciferase transfected Plasmodium berghei sporozoites infected in mouse assessed as inhibition of parasitemia at 50 mg/kg administered via oral gavage 1 hr post infection measured on day 9 by bioluminescence method relative to control; format: functional
Plasmodium berghei [9] = test: Antimalarial activity against liver stage form of luciferase transfected Plasmodium berghei sporozoites infected in mouse assessed as inhibition of parasitemia at 50 mg/kg, sc administered 1 hr post infection measured on day 9 by bioluminescence method relative to control; format: functional
Plasmodium berghei [10] = test: Antimalarial activity against liver stage form of luciferase transfected Plasmodium berghei sporozoites infected in mouse assessed as inhibition of parasitemia at 100 mg/kg administered via oral gavage 1 hr post infection measured on day 9 by bioluminescence method relative to control; format: functional
Plasmodium berghei [11] = test: Antimalarial activity against liver stage form of luciferase transfected Plasmodium berghei sporozoites infected in mouse assessed as protection against parasitemia at 100 mg/kg administered via oral gavage 1 hr post infection measured on day 30 by bioluminescence method; format: functional, organism-based
Summary of the method: (§2)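 Mice infected with luciferase-expressing P. berghei sporozoites, five per group. A single dose in PEG 400 was given orally by gavage (25, 50, 100 mg/kg) or subcutaneously (50 mg/kg) 1 h after infection. Infected untreated controls and a primaquine drug control were included. Whole-animal imaging was done 5 min after ip D-luciferin (100 mg/kg) under isoflurane, at 44 h and days 6, 9 and 13. Survival/cure followed to day 30.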

Plasmodium berghei [12] = test: Antimalarial activity against liver stage form of luciferase transfected Plasmodium berghei sporozoites infected in mouse assessed as protection against parasitemia at 25 to 100 mg/kg administered via oral gavage 1 hr post infection measured at 44 hrs by bioluminescence method; format: functional, organism-based; summary of the method: as §2
Plasmodium berghei [13] = test: Antimalarial activity against liver stage form of luciferase transfected Plasmodium berghei sporozoites infected in mouse assessed as protection against parasitemia at 25 to 100 mg/kg administered via oral gavage 1 hr post infection measured on day 6 to 13 by bioluminescence method; format: functional, organism-based; summary of the method: as §2
Plasmodium berghei [14] = test: Antimalarial activity against liver stage form of luciferase transfected Plasmodium berghei sporozoites infected in mouse assessed as protection against parasitemia at 50 mg/kg, sc administered 1 hr post infection measured at 44 hrs by bioluminescence method; format: functional, organism-based; summary of the method: as §2
Plasmodium berghei [15] = test: Antimalarial activity against liver stage form of luciferase transfected Plasmodium berghei sporozoites infected in mouse assessed as protection against parasitemia at 50 mg/kg, sc administered 1 hr post infection measured on day 6 to 13 by bioluminescence method; format: functional, organism-based; summary of the method: as §2
Plasmodium berghei [16] = test: animal or person; settings: in Mus musculus, po, read-out: INH
Plasmodium berghei [17] = test: Antimalarial activity against liver stage form of luciferase transfected Plasmodium berghei sporozoites infected in mouse assessed as protection against parasitemia at 25 to 50 mg/kg administered via oral gavage 1 hr post infection measured on day 30 by bioluminescence method; format: functional, organism-based; summary of the method: as §2
Plasmodium berghei [18] = test: Antimalarial activity against liver stage form of luciferase transfected Plasmodium berghei sporozoites infected in mouse assessed as protection against parasitemia at 50 mg/kg, sc administered 1 hr post infection measured on day 30 by bioluminescence method; format: functional, organism-based; summary of the method: as §2
Plasmodium berghei [19] = test: Antimalarial activity against liver stage form of luciferase transfected Plasmodium berghei sporozoites infected in mouse assessed as protection against parasitemia at 100 mg/kg administered via oral gavage 1 hr post infection measured on day 6 to 13 by bioluminescence method; format: functional, organism-based; summary of the method: as §2
Plasmodium berghei [20] = test: Antimalarial activity against liver stage form of luciferase transfected Plasmodium berghei sporozoites infected in mouse assessed as protection against parasitemia at 100 mg/kg administered via oral gavage 1 hr post infection measured at 44 hrs by bioluminescence method; format: functional, organism-based; summary of the method: as §2

COC(=O)c1c[nH]c2cc(CN3CCN(c4ccc(C(F)(F)F)cc4)CC3)ccc2c1=O
EC50 (Plasmodium falciparum [1]): 0.32 nM | EC50 (Plasmodium falciparum [2]): 120 nM | EC50 (Plasmodium berghei [3]): 16 nM | EC50 (J774): 11000 nM | Survival (Plasmodium berghei [4]): <=21 day | Activity (Plasmodium berghei [5]): inactive

COC(=O)c1c[nH]c2cc(CN3CCN(c4ccccc4)CC3)ccc2c1=O
EC50 (Plasmodium falciparum [1]): 1.3 nM | EC50 (Plasmodium falciparum [2]): 480 nM | EC50 (Plasmodium berghei [3]): 4.7 nM | solubility [6]: ≥ 80 µM | inhibition in vivo at 25 mg/kg (Plasmodium berghei [7]): 65.3% | inhibition in vivo at 50 mg/kg (Plasmodium berghei [8]): 85.1% | inhibition in vivo at 50 mg/kg (Plasmodium berghei [9]): > 99% | inhibition in vivo at 100 mg/kg (Plasmodium berghei [10]): > 99% | Activity (Plasmodium berghei [11]): Active | Activity (Plasmodium berghei [12]): Active | Activity (Plasmodium berghei [13]): Active | Activity (Plasmodium berghei [14]): Active | Activity (Plasmodium berghei [15]): Active

COc1cc(NC(C)CCCN)c2ncccc2c1 (stereo not drawn) [PRIMAQUINE]
inhibition in vivo at 50 mg/kg (Plasmodium berghei [8]): > 99%

O=c1c(Br)c[nH]c2cc(CN3CCN(c4ccc(F)cc4)CC3)ccc12
EC50 (Plasmodium falciparum [1]): 810 nM | EC50 (Plasmodium falciparum [2]): > 2000 nM | EC50 (Plasmodium berghei [3]): 0.86 nM | EC50 (J774): > 20000 nM | Survival (Plasmodium berghei [4]): <=13 day | Activity (Plasmodium berghei [5]): inactive | inhibition in vivo at 10 mg/kg (Plasmodium berghei [16]): 33%

Cc1[nH]c2cc(CN3CCN(c4ccc(F)cc4)CC3)ccc2c(=O)c1Cl
EC50 (Plasmodium falciparum [1]): 39 nM | EC50 (Plasmodium falciparum [2]): 52 nM | EC50 (J774): > 20000 nM | Survival (Plasmodium berghei [4]): <=13 day | Activity (Plasmodium berghei [5]): inactive | inhibition in vivo at 10 mg/kg (Plasmodium berghei [16]): 11%

COC(=O)c1c[nH]c2cc(CN3CCN(Cc4ccc(OC)cc4)CC3)ccc2c1=O
EC50 (Plasmodium falciparum [1]): 2.5 nM | EC50 (Plasmodium falciparum [2]): 800 nM | EC50 (Plasmodium berghei [3]): 83 nM | inhibition in vivo at 25 mg/kg (Plasmodium berghei [7]): 49.1% | inhibition in vivo at 50 mg/kg (Plasmodium berghei [9]): 20.1% | Activity (Plasmodium berghei [17]): Active | Activity (Plasmodium berghei [18]): inactive | Activity (Plasmodium berghei [19]): Active | Activity (Plasmodium berghei [20]): Active

COC(=O)c1c[nH]c2cc(CN3CCN(c4ccc(F)cc4)CC3)ccc2c1=O
EC50 (Plasmodium falciparum [1]): 1.8 nM | EC50 (Plasmodium falciparum [2]): 130 nM | EC50 (Plasmodium berghei [3]): 1.1 nM | EC50 (J774): 2000 nM | Survival (Plasmodium berghei [4]): <=21 day | Activity (Plasmodium berghei [5]): inactive
